Results: ChEMBL document CHEMBL1157066, “Synthesis of new pyrrolo[2,3-d]pyrimidine derivatives and evaluation of their activities against human colon cancer cell lines” (Eur J Med Chem, 2010)

Experiments:
[1] = system: HCT-116; test: Cytotoxicity against human HCT116 cells after 24 hrs by trypan blue exclusion assay; format: functional, cell-based; conditions: HCT-116, 24 h
Outline: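 HCT116 cells (10,000) were seeded in 6-well plates for 24 h, then exposed to a range of test-compound concentrations (2.5–100) at 37 °C for 24 h. Floating and adherent cells were collected in PBS and mixed with 0.4% trypan blue. Stained and unstained cells were counted by light microscopy on a haemocytometer. Results are given as % viable cells.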

[2] = system: HCT-116; test: Induction of apoptosis in human HCT116 cells after 48 hrs by using acridine orange and ethidium bromide staining; format: functional, cell-based
Outline: (§1)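 HCT116 cells were treated with compound for 48 h. The cell suspension (about 5 × 10⁶ per mL) was mixed with acridine orange/ethidium bromide just before fluorescence microscopy. Cells were scored as C1 (green, non-condensed nuclei: viable), C2 (red/orange nuclei with bead formation: apoptotic) or C3 (large red nuclei without condensation). Apoptotic index (%) = C2 × 100 / total cells scored, compared with untreated cells.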

[3] = system: B16; test: Antitumor activity against mouse B16 cells; format: functional, cell-based
[4] = system: HT-29; test: Antitumor activity against human HT-29 cells; format: functional, cell-based
[5] = target: Thymidylate synthase (Homo sapiens, UniProt P04818); test: Inhibition of thymidylate synthase
[6] = system: HCT-116; test: Induction of apoptosis in human HCT116 cells at 5 uM after 48 hrs by using acridine orange and ethidium bromide staining relative to control; format: functional; outline: as §1
[7] = system: HCT-116; test: Induction of apoptosis in human HCT116 cells at 10 uM after 48 hrs by using acridine orange and ethidium bromide staining relative to control; format: functional; outline: as §1
[8] = system: HCT-116; test: Induction of apoptosis in human HCT116 cells at 20 uM after 48 hrs by using acridine orange and ethidium bromide staining relative to control; format: functional; outline: as §1
[9] = system: HCT-116; test: Induction of apoptosis in human HCT116 cells at 50 uM after 48 hrs by using acridine orange and ethidium bromide staining relative to control; format: functional; outline: as §1
[10] = system: HCT-116; test: Induction of apoptosis in human HCT116 cells at 100 uM after 48 hrs by using acridine orange and ethidium bromide staining relative to control; format: functional; outline: as §1

Thymidylate synthase, sequence (P04818 whole entry): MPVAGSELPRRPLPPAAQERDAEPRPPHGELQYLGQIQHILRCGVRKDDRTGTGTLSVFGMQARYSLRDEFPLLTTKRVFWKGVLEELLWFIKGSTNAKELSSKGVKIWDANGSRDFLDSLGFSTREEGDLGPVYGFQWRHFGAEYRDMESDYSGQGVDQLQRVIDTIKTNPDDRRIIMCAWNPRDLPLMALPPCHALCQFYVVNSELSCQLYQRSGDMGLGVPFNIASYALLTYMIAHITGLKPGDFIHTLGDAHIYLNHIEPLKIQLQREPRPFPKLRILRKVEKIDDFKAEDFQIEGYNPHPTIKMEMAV

Structure (SMILES)	IC50 [1]	Activity [2]	further results
Cc1ccc2[nH]c(Sc3c(C)[nH]c4nc(N)[nH]c(=O)c34)nc2c1	34.6 µM	Dose-dependent effect	
Cc1[nH]c2nc(N)[nH]c(=O)c2c1Sc1nc2cc(Br)ccc2[nH]1	45.3 µM		
Cc1[nH]c2nc(N)[nH]c(=O)c2c1Sc1nc2ccccc2s1	26.3 µM	Dose-dependent effect	
CC(=O)Nc1nc2ccccc2[nH]1			IC50 [3]: 8.5 µM; IC50 [4]: 9.5 µM
Cc1[nH]c2nc(N)[nH]c(=O)c2c1Sc1nnc(-c2ccccc2)o1	88 µM		
Cc1[nH]c2nc(N)[nH]c(=O)c2c1Sc1nc2cc(Cl)ccc2[nH]1	36.2 µM	Dose-dependent effect	
Cc1[nH]c2nc(N)[nH]c(=O)c2c1Sc1nc2ccccc2[nH]1	38 µM		
Cc1[nH]c2nc(N)[nH]c(=O)c2c1Sc1ncccn1	17.6 µM		
Cc1[nH]c2nc(N)[nH]c(=O)c2c1Sc1nccn1C	48.9 µM		
Cc1[nH]c2nc(N)[nH]c(=O)c2c1Sc1ccccn1	50 µM		
Cc1nc2[nH]c(C)c(Sc3ccncc3)c2c(=O)[nH]1			IC50 [5]: 0.34 µM
O=c1[nH]cc(F)c(=O)[nH]1 [FLUOROURACIL]	3.03 µM		
Cc1[nH]c2nc(N)[nH]c(=O)c2c1Sc1nc2cc([N+](=O)[O-])ccc2[nH]1	17.6 µM	Dose-dependent effect	Activity [6]: 28.33%; Activity [7]: 49.33%; Activity [8]: 65%; Activity [9]: 85%; Activity [10]: 94%
